# Data from EPA's CvTdb concentration-time database.
# Assays:
# Rat [1] = assay: concentration in plasma after dosing; conditions: dosed: Isoeugenol, 17 mg/kg, oral, Female, F344/N
# Rat [2] = assay: concentration in plasma after dosing; conditions: dosed: Isoeugenol, 17 mg/kg, oral, Male, F344/N
# Rat [3] = assay: concentration in plasma after dosing; conditions: dosed: Isoeugenol, oral, F344/N
# Rat [4] = assay: concentration in plasma after dosing; conditions: dosed: Isoeugenol, 17 mg/kg, oral, Female, F344/N; remark: listed apart in the source
# rat [5] = assay: concentration in blood after dosing; conditions: dosed: styrene, 3000 ppm, dermal, duration: 4 hr, male, F344
# rat [6] = assay: concentration in blood after dosing; conditions: dosed: styrene, 3000 ppm, dermal, duration: 4 hr, male, F344; remark: listed apart in the source
# human = assay: concentration in expired air after dosing; conditions: dosed: styrene, inhalation
# Summary of the method: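 Sampling and analytical methods are those of each source and frequently went unreported. The concentration-versus-time and amount-versus-time points were compiled from published in vivo toxicokinetic studies and two structured collections. Most were digitised from plot screenshots with WebPlotDigitizer, with others copied from tables, in the reported units.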
structure (smiles),measurement,setting,value
C/C=C/c1ccc(O)c(OC)c1 [Isoeugenol],concentration in plasma,Rat [1]; 20 min,86.9 ng/mL
same,concentration in plasma,Rat [1]; 1.5 h,33.6 ng/mL
same,concentration in plasma,Rat [2]; 0.5 h,95.4 ng/mL
same,concentration in plasma,Rat [2]; 2 h,30.2 ng/mL
same,concentration in plasma,"Rat [3]; 2 min, 17 mg/kg, Female",48.3 ng/mL
same,concentration in plasma,"Rat [3]; 2 min, 17 mg/kg, Male",53.9 ng/mL
same,concentration in plasma,"Rat [3]; 2 min, 70 mg/kg, Male",1160 ng/mL
same,concentration in plasma,"Rat [3]; 5 min, 17 mg/kg, Female",346 ng/mL
same,concentration in plasma,"Rat [3]; 5 min, 17 mg/kg, Male",141 ng/mL
same,concentration in plasma,"Rat [3]; 5 min, 70 mg/kg, Male",683 ng/mL
same,concentration in plasma,"Rat [3]; 10 min, 17 mg/kg, Female",161 ng/mL
same,concentration in plasma,"Rat [3]; 10 min, 17 mg/kg, Male",148 ng/mL
same,concentration in plasma,"Rat [3]; 10 min, 70 mg/kg, Male",499 ng/mL
same,concentration in plasma,"Rat [3]; 20 min, 17 mg/kg, Female",358 ng/mL
same,concentration in plasma,"Rat [3]; 20 min, 17 mg/kg, Male",86.1 ng/mL
same,concentration in plasma,"Rat [3]; 20 min, 70 mg/kg, Male",672 ng/mL
same,concentration in plasma,"Rat [3]; 0.5 h, 17 mg/kg, Female",155 ng/mL
same,concentration in plasma,"Rat [3]; 0.5 h, 17 mg/kg, Male",87.8 ng/mL
same,concentration in plasma,"Rat [3]; 0.5 h, 70 mg/kg, Male",312 ng/mL
same,concentration in plasma,"Rat [3]; 0.75 h, 17 mg/kg, Female",73.5 ng/mL
same,concentration in plasma,"Rat [3]; 0.75 h, 17 mg/kg, Male",73 ng/mL
same,concentration in plasma,"Rat [3]; 1 h, 17 mg/kg, Female",57.7 ng/mL
same,concentration in plasma,"Rat [3]; 1 h, 17 mg/kg, Male",34.4 ng/mL
same,concentration in plasma,"Rat [3]; 1.5 h, 17 mg/kg, Male",26.5 ng/mL
same,concentration in plasma,"Rat [3]; 1.5 h, 70 mg/kg, Male",118 ng/mL
same,concentration in plasma,"Rat [3]; 2 h, 17 mg/kg, Female",27.7 ng/mL
same,concentration in plasma,"Rat [3]; 3 h, 17 mg/kg, Female",48.1 ng/mL
same,concentration in plasma,"Rat [3]; 3 h, 70 mg/kg, Male",216 ng/mL
same,concentration in plasma,"Rat [3]; 4 h, 17 mg/kg, Female",35.3 ng/mL
same,concentration in plasma,"Rat [3]; 4 h, 17 mg/kg, Male",37.5 ng/mL
same,concentration in plasma,"Rat [3]; 5 h, 17 mg/kg, Female",50.1 ng/mL
same,concentration in plasma,"Rat [3]; 5 h, 70 mg/kg, Male",199 ng/mL
same,concentration in plasma,"Rat [3]; 6 h, 17 mg/kg, Female",32.7 ng/mL
same,concentration in plasma,"Rat [3]; 6 h, 17 mg/kg, Male",27.6 ng/mL
same,concentration in plasma,"Rat [3]; 6 h, 70 mg/kg, Male",150 ng/mL
same,concentration in plasma,"Rat [3]; 8 h, 17 mg/kg, Female",38.5 ng/mL
same,concentration in plasma,"Rat [3]; 8 h, 70 mg/kg, Male",362 ng/mL
same,concentration in plasma,Rat [4]; 0.75 h,52.2 ng/mL
same,concentration in plasma,Rat [4]; 3 h,16.3 ng/mL
C=Cc1ccccc1 [styrene],concentration in blood,rat [5]; 0.5 h,1550 ng/mL
same,concentration in blood,rat [5]; 1 h,3450 ng/mL
same,concentration in blood,rat [5]; 2 h,4650 ng/mL
same,concentration in blood,rat [5]; 3 h,8180 ng/mL
same,concentration in blood,rat [5]; 4 h,8810 ng/mL
same,concentration in blood,rat [6]; 0.5 h,1480 ng/mL
same,concentration in blood,rat [6]; 1 h,2090 ng/mL
same,concentration in blood,rat [6]; 2 h,4160 ng/mL
same,concentration in blood,rat [6]; 3 h,6070 ng/mL
same,concentration in blood,rat [6]; 4 h,7610 ng/mL
same,concentration in expired air,"human; 19 s, 51 ppm, duration: 1 hr, male",14.8 ppm
same,concentration in expired air,"human; 41 s, 216 ppm, duration: 1 hr, male",4.56 ppm
same,concentration in expired air,"human; 65 s, 51 ppm, duration: 1 hr, male",1.02 ppm
same,concentration in expired air,"human; 96 s, 376 ppm, duration: 1 hr, male",9.08 ppm
same,concentration in expired air,"human; 141 s, 216 ppm, duration: 1 hr, male",3.69 ppm
same,concentration in expired air,"human; 148 s, 51 ppm, duration: 1 hr, male",0.849 ppm
same,concentration in expired air,"human; 148 s, 99 ppm, duration: 7 hr, male",2.17 ppm
same,concentration in expired air,"human; 196 s, 376 ppm, duration: 1 hr, male",7.4 ppm
same,concentration in expired air,"human; 214 s, 51 ppm, duration: 1 hr, male",0.744 ppm
same,concentration in expired air,"human; 251 s, 99 ppm, duration: 7 hr, male",1.35 ppm
same,concentration in expired air,"human; 0.1527 h, 51 ppm, duration: 1 hr, male",0.506 ppm
same,concentration in expired air,"human; 0.2175 h, 376 ppm, duration: 1 hr, male",4 ppm
same,concentration in expired air,"human; 0.2306 h, 216 ppm, duration: 1 hr, male",2.27 ppm
same,concentration in expired air,"human; 0.2368 h, 51 ppm, duration: 1 hr, male",0.409 ppm
same,concentration in expired air,"human; 0.2553 h, 99 ppm, duration: 7 hr, male",1.24 ppm
same,concentration in expired air,"human; 0.3483 h, 99 ppm, duration: 7 hr, male",1.14 ppm
same,concentration in expired air,"human; 0.4469 h, 376 ppm, duration: 1 hr, male",3.1 ppm
same,concentration in expired air,"human; 0.4803 h, 51 ppm, duration: 1 hr, male",0.317 ppm
same,concentration in expired air,"human; 0.5105 h, 99 ppm, duration: 7 hr, male",1.08 ppm
same,concentration in expired air,"human; 0.7137 h, 376 ppm, duration: 1 hr, male",2.21 ppm
same,concentration in expired air,"human; 0.8189 h, 99 ppm, duration: 7 hr, male",0.876 ppm
same,concentration in expired air,"human; 0.9608 h, 216 ppm, duration: 1 hr, male",0.927 ppm
same,concentration in expired air,"human; 0.9799 h, 51 ppm, duration: 1 hr, male",0.0904 ppm
same,concentration in expired air,"human; 1.046 h, 376 ppm, duration: 1 hr, male",1.29 ppm
same,concentration in expired air,"human; 1.064 h, 99 ppm, duration: 7 hr, male",0.733 ppm
same,concentration in expired air,"human; 1.944 h, 99 ppm, duration: 7 hr, male",0.648 ppm
same,concentration in expired air,"human; 1.964 h, 216 ppm, duration: 1 hr, male",0.501 ppm
same,concentration in expired air,"human; 1.984 h, 376 ppm, duration: 1 hr, male",0.934 ppm
same,concentration in expired air,"human; 1.988 h, 51 ppm, duration: 1 hr, male",0.0505 ppm
same,concentration in expired air,"human; 2.93 h, 99 ppm, duration: 7 hr, male",0.521 ppm
same,concentration in expired air,"human; 2.954 h, 376 ppm, duration: 1 hr, male",0.719 ppm
same,concentration in expired air,"human; 2.958 h, 216 ppm, duration: 1 hr, male",0.345 ppm
same,concentration in expired air,"human; 3.928 h, 216 ppm, duration: 1 hr, male",0.226 ppm
same,concentration in expired air,"human; 3.963 h, 376 ppm, duration: 1 hr, male",0.827 ppm
same,concentration in expired air,"human; 4.085 h, 99 ppm, duration: 7 hr, male",0.403 ppm
same,concentration in expired air,"human; 4.943 h, 376 ppm, duration: 1 hr, male",0.594 ppm
same,concentration in expired air,"human; 4.946 h, 216 ppm, duration: 1 hr, male",0.197 ppm
same,concentration in expired air,"human; 4.988 h, 99 ppm, duration: 7 hr, male",0.355 ppm
same,concentration in expired air,"human; 5.975 h, 376 ppm, duration: 1 hr, male",0.586 ppm
same,concentration in expired air,"human; 5.991 h, 216 ppm, duration: 1 hr, male",0.112 ppm
same,concentration in expired air,"human; 5.998 h, 99 ppm, duration: 7 hr, male",0.242 ppm
same,concentration in expired air,"human; 6.225 h, 80 ppm, duration: 6 hr",4.3 ng/mL
same,concentration in expired air,"human; 6.495 h, 80 ppm, duration: 6 hr",2.75 ng/mL
same,concentration in expired air,"human; 7.018 h, 216 ppm, duration: 1 hr, male",0.0821 ppm
same,concentration in expired air,"human; 7.17 h, 80 ppm, duration: 6 hr",1.58 ng/mL
same,concentration in expired air,"human; 8.16 h, 80 ppm, duration: 6 hr",1.16 ng/mL
same,concentration in expired air,"human; 10.28 h, 80 ppm, duration: 6 hr",0.549 ng/mL
same,concentration in expired air,"human; 12.21 h, 80 ppm, duration: 6 hr",0.402 ng/mL
same,concentration in expired air,"human; 14.37 h, 80 ppm, duration: 6 hr",0.315 ng/mL
same,concentration in expired air,"human; 18.33 h, 80 ppm, duration: 6 hr",0.308 ng/mL
same,concentration in expired air,"human; 23.51 h, 80 ppm, duration: 6 hr",0.257 ng/mL
same,concentration in expired air,"human; 30.62 h, 80 ppm, duration: 6 hr",0.148 ng/mL
same,concentration in expired air,"human; 46.95 h, 80 ppm, duration: 6 hr",0.102 ng/mL
